Laboratory results taken from ChEMBL document CHEMBL4396879, “Conjugation of Short Peptides to Dibenzodiazepinone-Type Muscarinic Acetylcholine Receptor Ligands Determines M2R Selectivity” (J Med Chem, 2019).

Legend:
Type in all cases: cell-based
[1] = molecular target: T1, Muscarinic acetylcholine receptor M4 (Homo sapiens, UniProt P08173); assay: Binding affinity to muscarinic M4 receptor (unknown origin) expressed in CHO cells
T1 sequence (P08173 whole entry): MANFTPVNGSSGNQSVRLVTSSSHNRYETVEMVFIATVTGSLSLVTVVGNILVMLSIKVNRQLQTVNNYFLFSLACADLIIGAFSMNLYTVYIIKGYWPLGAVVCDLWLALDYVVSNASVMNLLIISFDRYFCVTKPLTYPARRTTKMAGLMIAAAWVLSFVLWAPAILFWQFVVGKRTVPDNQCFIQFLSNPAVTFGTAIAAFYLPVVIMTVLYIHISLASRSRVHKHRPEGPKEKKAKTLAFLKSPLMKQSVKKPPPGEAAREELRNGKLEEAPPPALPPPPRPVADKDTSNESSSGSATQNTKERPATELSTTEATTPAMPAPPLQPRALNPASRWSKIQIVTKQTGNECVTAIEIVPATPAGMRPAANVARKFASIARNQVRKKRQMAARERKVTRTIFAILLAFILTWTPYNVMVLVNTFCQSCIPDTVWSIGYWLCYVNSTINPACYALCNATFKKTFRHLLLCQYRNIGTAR
How it was run: (§1)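 [3H]NMS competition binding on intact CHO-hMxR cells in L15 medium with 1% BSA, 3 h at 22 ± 1 °C with gentle shaking. [3H]NMS was 0.2 nM (M1, M2, M3), 0.1 nM (M4) or 0.3 nM (M5). […] Cells were lysed in urea/acetic acid/Triton and counted by liquid scintillation. Ki from Cheng-Prusoff. Triplicates, ≥3 experiments.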

[2] = molecular target: Muscarinic acetylcholine receptors; M1 & M2 (Homo sapiens) (UniProt P11229+P08172); assay: Selectivity ratio of Ki for muscarinic M1 receptor (unknown origin) expressed in CHO cells to Ki for muscarinic M2 receptor (unknown origin) expressed in CHO cells
How it was run: (§2)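 Ratio of mean Ki values. Each Ki came from an individual [3H]NMS competition experiment at the given CHO-hMxR subtype, converting IC50 to Ki by Cheng-Prusoff before averaging.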

[3] = molecular target: T2, Muscarinic acetylcholine receptor M2 (Homo sapiens, UniProt P08172); assay: Binding affinity to muscarinic M2 receptor (unknown origin) expressed in CHO cells; how it was run: as §1
T2 sequence (P08172 whole entry): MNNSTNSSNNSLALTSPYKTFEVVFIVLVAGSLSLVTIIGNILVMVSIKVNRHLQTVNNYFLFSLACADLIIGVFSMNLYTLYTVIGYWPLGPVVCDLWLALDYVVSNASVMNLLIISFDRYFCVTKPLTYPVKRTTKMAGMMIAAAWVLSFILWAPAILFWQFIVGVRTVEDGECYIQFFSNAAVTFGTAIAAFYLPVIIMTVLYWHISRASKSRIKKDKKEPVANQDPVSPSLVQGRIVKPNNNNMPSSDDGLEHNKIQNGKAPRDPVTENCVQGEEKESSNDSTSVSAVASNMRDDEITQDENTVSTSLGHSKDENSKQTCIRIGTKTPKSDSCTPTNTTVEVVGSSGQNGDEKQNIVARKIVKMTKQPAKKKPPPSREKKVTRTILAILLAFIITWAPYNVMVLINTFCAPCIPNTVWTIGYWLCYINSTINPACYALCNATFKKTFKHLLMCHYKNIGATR

[4] = molecular target: T3, Muscarinic acetylcholine receptor M2 and M5 (Homo sapiens) (UniProt P08172+P08912); assay: Selectivity ratio of ki for muscarinic M5 receptor (unknown origin) expressed in CHO cells to muscarinic M2 receptor (unknown origin) expressed in CHO cells; how it was run: as §2
[5] = molecular target: T4, Muscarinic acetylcholine receptor M5 (Homo sapiens, UniProt P08912); assay: Binding affinity to muscarinic M5 receptor (unknown origin) expressed in CHO cells; how it was run: as §1
T4 sequence (P08912 whole entry): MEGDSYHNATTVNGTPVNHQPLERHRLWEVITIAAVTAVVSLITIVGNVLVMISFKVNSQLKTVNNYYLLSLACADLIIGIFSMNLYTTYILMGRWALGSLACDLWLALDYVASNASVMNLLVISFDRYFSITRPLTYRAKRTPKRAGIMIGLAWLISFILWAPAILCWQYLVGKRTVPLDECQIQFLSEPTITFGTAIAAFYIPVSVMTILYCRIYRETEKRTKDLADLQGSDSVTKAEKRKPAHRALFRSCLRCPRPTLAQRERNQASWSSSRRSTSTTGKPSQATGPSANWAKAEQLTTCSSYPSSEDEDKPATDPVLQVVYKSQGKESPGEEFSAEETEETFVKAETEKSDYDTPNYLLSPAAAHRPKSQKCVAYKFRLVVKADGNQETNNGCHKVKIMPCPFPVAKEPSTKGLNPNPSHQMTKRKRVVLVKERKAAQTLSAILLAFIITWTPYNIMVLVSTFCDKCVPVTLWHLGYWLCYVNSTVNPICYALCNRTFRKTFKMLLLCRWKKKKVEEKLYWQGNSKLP

[6] = molecular target: T5, Muscarinic acetylcholine receptor M1 (Homo sapiens, UniProt P11229); assay: Binding affinity to muscarinic M1 receptor (unknown origin) expressed in CHO cells; how it was run: as §1
T5 sequence (P11229 whole entry): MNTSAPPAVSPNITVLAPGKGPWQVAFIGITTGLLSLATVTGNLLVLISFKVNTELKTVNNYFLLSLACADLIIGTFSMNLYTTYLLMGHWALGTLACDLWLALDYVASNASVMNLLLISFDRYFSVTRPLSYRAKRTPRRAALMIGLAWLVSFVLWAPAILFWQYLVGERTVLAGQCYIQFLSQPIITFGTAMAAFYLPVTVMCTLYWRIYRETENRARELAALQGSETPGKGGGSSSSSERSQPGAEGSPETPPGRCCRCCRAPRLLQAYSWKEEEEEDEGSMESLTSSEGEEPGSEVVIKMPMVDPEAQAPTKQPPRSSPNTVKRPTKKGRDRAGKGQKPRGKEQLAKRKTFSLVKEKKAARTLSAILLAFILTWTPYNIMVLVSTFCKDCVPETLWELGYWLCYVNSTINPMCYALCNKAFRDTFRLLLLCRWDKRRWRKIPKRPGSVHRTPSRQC

[7] = molecular target: Muscarinic acetylcholine receptor M2 and M4 (Homo sapiens) (UniProt P08173+P08172); assay: Selectivity ratio of ki for muscarinic M4 receptor (unknown origin) expressed in CHO cells to muscarinic M2 receptor (unknown origin) expressed in CHO cells; how it was run: as §2
[8] = molecular target: T6, Muscarinic acetylcholine receptors; M2 & M3 (Homo sapiens) (UniProt P20309+P08172); assay: Selectivity ratio of Ki for muscarinic M3 receptor (unknown origin) expressed in CHO cells to Ki for muscarinic M2 receptor (unknown origin) expressed in CHO cells; how it was run: as §2
T6 sequence (P20309 whole entry, looked up, one chain of several): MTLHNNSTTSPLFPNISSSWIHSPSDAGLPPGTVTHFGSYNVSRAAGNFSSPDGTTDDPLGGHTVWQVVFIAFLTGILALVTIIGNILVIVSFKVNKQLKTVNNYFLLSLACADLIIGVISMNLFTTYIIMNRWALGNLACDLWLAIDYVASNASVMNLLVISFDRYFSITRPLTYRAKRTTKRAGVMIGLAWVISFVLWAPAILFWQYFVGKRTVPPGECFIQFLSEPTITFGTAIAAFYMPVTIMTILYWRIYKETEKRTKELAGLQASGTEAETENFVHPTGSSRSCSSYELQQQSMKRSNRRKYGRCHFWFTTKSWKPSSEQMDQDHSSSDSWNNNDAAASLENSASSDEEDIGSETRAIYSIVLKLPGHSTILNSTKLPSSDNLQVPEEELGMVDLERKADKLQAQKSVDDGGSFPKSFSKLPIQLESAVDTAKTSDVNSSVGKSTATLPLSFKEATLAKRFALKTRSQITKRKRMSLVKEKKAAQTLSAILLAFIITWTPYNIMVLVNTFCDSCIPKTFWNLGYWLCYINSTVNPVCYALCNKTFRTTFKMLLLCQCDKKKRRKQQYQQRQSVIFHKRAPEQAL

[9] = molecular target: T7, Muscarinic acetylcholine receptor M3 (Homo sapiens, UniProt P20309); assay: Binding affinity to muscarinic M3 receptor (unknown origin) expressed in CHO cells; how it was run: as §1
T7 sequence (P20309 whole entry): as the sequence (P20309 whole entry, looked up, one chain of several) above

[10] = molecular target: T2, Muscarinic acetylcholine receptor M2; assay: Displacement of [3H]-NMS from human muscarinic M2 receptor expressed in CHO-K1 cells by scintillation counting method; how it was run: as §1
[11] = molecular target: T6, Muscarinic acetylcholine receptors; M2 & M3 (Homo sapiens); assay: Selectivity ratio of Ki for human muscarinic M3 receptor expressed in stable CHO-K1 cells to Ki for human muscarinic M2 receptor expressed in stable CHO-K1 cells
[12] = molecular target: T5, Muscarinic acetylcholine receptor M1; assay: Displacement of [3H]-NMS from human muscarinic M1 receptor expressed in CHO-K1 cells by scintillation counting method; how it was run: as §1
[13] = molecular target: T3, Muscarinic acetylcholine receptor M2 and M5 (Homo sapiens); assay: Selectivity ratio of Ki for human muscarinic M5 receptor expressed in stable CHO-K1 cells to Ki for human muscarinic M2 receptor expressed in stable CHO-K1 cells
[14] = molecular target: T4, Muscarinic acetylcholine receptor M5; assay: Displacement of [3H]-NMS from human muscarinic M5 receptor expressed in CHO-K1 cells by scintillation counting method; how it was run: as §1
[15] = molecular target: T7, Muscarinic acetylcholine receptor M3; assay: Displacement of [3H]-NMS from human muscarinic M3 receptor expressed in CHO-K1 cells by scintillation counting method; how it was run: as §1
[16] = molecular target: T1, Muscarinic acetylcholine receptor M4; assay: Displacement of [3H]-NMS from human muscarinic M4 receptor expressed in CHO-K1 cells by scintillation counting method; how it was run: as §1

Ki [1]	Ratio Ki [2]	Ki [3]	Ratio Ki [4]	Ki [5]	Ki [6]	Ratio Ki [7]	Ratio Ki [8]	Ki [9]	Ki [10]	Ratio Ki [11]	Ki [12]	Ratio Ki [13]	Ki [14]	Ki [15]	Ki [16]	SMILES
50.1 nM	40	7.94 nM	40	316 nM	316 nM	6.3	50	398 nM								CCCC(C)(C)C(=O)N(CC)CCCC1CCN(CC(=O)N2c3ccccc3NC(=O)c3ccccc32)CC1
									30.2 nM	26	1070 nM	48	1450 nM	776 nM	174 nM	CCCC(C)(C)C(=O)N(CC)CCCC1CCN(CC(=O)N2c3ccc(Cl)cc3C(=O)Nc3cccnc32)CC1
7.94 nM				1260 nM	50.1 nM			100 nM								CCN(CC)CCCCC1CCN(CC(=O)N2c3ccccc3C(=O)Nc3cccnc32)CC1
